APP 5'UTR act – APP 5'UTR luciferase reporter activation; SH-SY5Y APP 5'UTR luciferase reporter, luminescence; zero percent = DMSO vehicle wells; activation, % at 2 µM; 190,000 compounds, 1% hits; AID 1276;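 active means activation above a set limit, based on mean plus 3 SD of controls, cut at about 140% in these data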
STAT3 blocker – STAT3 signaling inhibition; U3A cells, IL-6 STAT3-luciferase reporter, luminescence; host cell line lacks STAT1; inhibition, % at 5.5 µM; 190,000 compounds, 0.89% hits; AID 862;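 active means inhibition above the mean inhibition across all screened compounds plus 3 SD, cut at about 44% in these data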;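 further: 0% = DMSO only wells and 100% = 100 µM nifuroxazide control wells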
NF-kB neuron act – compounds increasing NF-kB expression in human neuronal cells; NF-kB reporter expression; hits give high values; fold change at 12.5 µM; 190,000 compounds, 1.6% hits; AID 1239; in the data active means fold change above about 3.3
STAT3 activator – increases IL-6 driven STAT3 reporter signal. U3A cells, IL-6 STAT3-luciferase reporter, luminescence; 100% = signal with IL-6 EC80 alone. activation (% of control), % at 5.6 µM. 190,000 compounds, 0.91% hits. AID 871;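 active means activation above the screen-wide mean of compound activation plus 3 SD, cut at about 130% in these data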;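 further: 0% = background luminescence of wells with medium and substrate only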
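Test system: STAT3-luciferase reporter U3A cells; Detection: reporter luminescence signal; Times: 1 h compound pre-exposure, 6 h IL-6 stimulation, 37 °C; Benchmarks: IL-6-only high control; Also added: IL-6 stimulus at 33 ng/mL final.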
STAT1 act – STAT1 signaling activation; NIH 3T3 STAT1-luciferase reporter, IFN-gamma, luminescence; 100% = IFN-gamma alone, no compound; activation (% of control), % at 5.5 µM; 200,000 compounds, 2.6% hits; AID 932;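 active means activation above the screen-wide mean activation plus 3 SD, cut at about 130% in these data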;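 further: raw ratio to IFN-gamma control signal so 100% means no change and 0% no light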
STAT1 inh – STAT1 signaling inhibition | NIH 3T3 STAT1-luciferase reporter, IFN-gamma, luminescence | 200,000 compounds, 0.35% hits | inhibition, % at 5.5 µM;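 active means inhibition above a set limit, the mean inhibition across all tested compounds plus 3 SD, cut at about 34% in these data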;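 further: 0% = IFN-gamma with DMSO and 100% = IFN-gamma with 300 µM nifuroxazide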
Numbers without * were called inactive; · = no result given. A selection: hits, their analogues and other compounds. The true share with any hit is near 4.9%.

SMILES | APP 5'UTR act | STAT3 blocker | NF-kB neuron act | STAT3 activator | STAT1 act | STAT1 inh
COc1ccc(S(=O)(=O)Nc2cc(Sc3ncn[nH]3)c(O)c3ccccc23)cc1 | -9 | -25 | 0.18 | 119 | 89 | 12
Cc1c(NC(=O)CN2c3ccccc3CC2C)c(=O)n(-c2ccccc2)n1C (configuration not stated) | 12 | -3 | 0.92 | 104 | 115 | -19
Cc1ccc(S(=O)(=O)NC(=O)c2ccc(-c3ccc(-c4ccccc4)cc3)o2)c(C)c1 | 8 | 0 | 1.1 | 98 | 104 | -4
CC(C)c1ccc(NC(=O)c2cc(Br)ccc2Br)cc1 | -17 | 8 | 1.3 | 97 | 105 | -6
O=C(Nc1nnc(-c2ccc3c(c2)CCCC3)o1)C1COc2ccccc2O1 (configuration not stated) | 11 | 2 | 1.3 | 103 | 102 | -2
Cc1nc2cc(NC(=O)N3c4ccccc4CC3C)ccc2o1 (configuration not stated) | 95 | -18 | 1.4 | 118 | 146* | -53
Cc1cccnc1NC(=S)NC(=O)c1cccs1 | 198* | -50 | 5* | 154* | 174* | -82
CCOC(=O)CC(=O)CSc1ncnc2c1cnn2-c1ccccc1 | 45 | 11 | 3.8* | 94 | 143* | -47
COC(=O)c1cn(NC(=O)c2cc([N+](=O)[O-])ccc2F)c(=O)c2ccccc12 | -23 | -35 | 0.85 | 128 | 139* | -46
COc1ccc(-c2noc(CSc3ccccc3)n2)cc1OC | 54 | -12 | 2.3 | 115 | 130* | -32
O=C(NCc1ccc(F)cc1)c1cnn2ccccc12 | 55 | 1 | 2.4 | 103 | 132* | -35
CCc1ccc(NC(=O)CC2C(=O)N(c3cccc(C)c3)C(=O)N2C2CC2)cc1 (configuration not stated) | 19 | -3 | 1 | 104 | 96 | 4
CCN(CC)S(=O)(=O)c1cc(C(=O)OCC(=O)Nc2ccc(-c3nc4ccc(C)cc4s3)cc2)ccc1F | 143* | 38 | 6* | 72 | 145* | -50
CCOC(=O)C1=C(C)N=c2s/c(=C/c3ccccc3)c(=O)n2C1c1ccc(OC)c(OC)c1 (configuration not stated) | 4 | 2 | 1.2 | 108 | 102 | -2
Cc1nc2cc(F)ccc2n1C1CCN(C(=O)c2c(F)cccc2F)CC1 | -16 | 15 | 0.84 | 93 | 88 | 13
CN(NC1CC(=O)N(c2ccccc2)C1=O)c1ccccc1 (configuration not stated) | 9 | 0 | 1 | 95 | 94 | 6
O=C(O)c1cc(N/N=C/c2ccc(OCc3ccccc3)cc2)ccc1Cl | 104 | -11 | 2.6 | 111 | 134* | -37
COc1ccc(C(=O)N/N=C2\CCc3ccccc32)cc1OC | -4 | 3 | 1.4 | 104 | 112 | -14
Cc1ccc(Nc2nc(-c3ccccc3)c(CC(=O)O)s2)cc1 | 53 | 6 | 1.3 | 99 | 131* | -31
CCCc1cc(=O)[nH]c(SCC(=O)NN(c2ccccc2)c2ccccc2)n1 | -4 | 5 | 0.82 | 103 | 103 | -5
CC(=O)c1ccc(NC(=O)Nc2ccc(Cl)cc2)cc1 | 166* | -5 | 3.6* | 105 | 133* | -36
CC(C)=CC(=O)Nc1ccc(Cl)cc1 | 184* | 4 | 3.3* | 100 | 132* | -37
Cc1ccc2c(N)c(C#N)sc2n1 | 32 | 6 | 1.3 | 95 | 103 | -4
O=C(CSc1nnc(-c2ccc(O)cc2)o1)Nc1ccc2c(c1)OCCO2 | 135* | 21 | 1.9 | 85 | 101 | -1
CSc1nsc(N/N=C/c2ccc3c(c2)OCO3)c1C#N | 168* | 14 | 3.9* | 94 | 150* | -54
SMILES | APP 5'UTR act | STAT3 blocker | NF-kB neuron act | STAT3 activator | STAT1 act | STAT1 inh
COc1ccc(C(=O)Nc2ccc3c(c2)nc2n3CCSC2)cc1 | 82 | 22 | 0.95 | 85 | 125 | -27
COc1cccc(NC(=O)Nc2ccc3nsnc3c2)c1 | · | 12 | 1.8 | 94 | 131* | -35
O=C(N/N=C/c1ccccn1)c1cc([N+](=O)[O-])cc([N+](=O)[O-])c1 | -5 | 6 | 0.8 | 96 | 129* | -33
COc1cccc(CN=C2Nc3ccccc3CS2)c1 | 111 | -4 | 3.9* | 111 | 147* | -50
CC(=O)Nc1ccc(/C=N/N2CCCCC2)cc1 | 28 | -8 | 2.1 | 110 | 135* | -41
CSc1cccc(NC(=O)/C=C/c2ccco2)c1 | 36 | -4 | 3.2 | 104 | 123 | -24
CCc1cc(C(=O)Nc2ccc(C)cc2Br)cs1 | 126 | -48 | 5.8* | 144* | 137* | -45
CCOc1ccc(C2c3[nH]c4ccccc4c3CCN2CCCn2cccn2)cc1 (configuration not stated) | -15 | -32 | 0.85 | 134* | 96 | 2
Cn1c2ccccc2c(=O)c2c(=O)n(C3CCCCC3)c(-c3cccs3)nc21 | -19 | 9 | 1.1 | 97 | 103 | -4
O=C(c1ccc(F)cc1)c1ccc(N2CCCC2)cc1 | 57 | 4 | 1.8 | 102 | 138* | -41
CN(Cc1ccsc1)C(=O)CCc1nnc(CCCc2ccccc2)o1 | 44 | -2 | 2.7 | 106 | 133* | -37
CN(Cc1nc(-c2cnccn2)no1)Cc1n[nH]c2c1CCCC2 | -4 | 13 | 1 | 93 | 105 | -5
CC1=C(C(=O)OCCc2ccccc2)C(c2ccsc2)NC(=O)N1C (configuration not stated) | 6 | -1 | 1.2 | 102 | 95 | 5
COc1cc(/C=N/NC(=O)CC2(C)OCCCO2)ccc1OCc1ccccc1 | 4 | -16 | 1.2 | 111 | 113 | -14
COc1ccc(-c2cc(-c3ccccc3O)[nH]n2)cc1OC | 194* | 8 | 6.8* | 98 | 109 | -9
CC(C)n1c(-c2ccc(N(C)C)cc2)nc2ccccc21 | 170* | -7 | 1.4 | 110 | 126 | -29
CC(=O)Nc1nc(-c2ccccc2)ns1 | 13 | 14 | 1.7 | 91 | 124 | -26
CC12CN3CC(C)(CN(C1)C3c1c[nH]c3ccccc13)C2=O (configuration not stated) | -2 | 8 | 1.1 | 97 | 102 | -4
O=C(Nc1ccc2nn(-c3ccccc3)nc2c1)c1ccco1 | 81 | 9 | 2.3 | 94 | 132* | -34
Clc1ccc(Sc2cc(Cl)c(-c3ccccc3)nn2)cc1 | -10 | -52 | 0.88 | 142* | 98 | 3
CC(=O)Nc1ccc(NC(=O)Nc2ccc3c(c2)N(C)C(=O)CS3)cc1 | -1 | 1 | 0.95 | 101 | 102 | -3
Cc1cccc(N(C(=O)c2nsc(Cl)c2Cl)C(C(=O)NC2CCCC2)c2ccc(O)cc2)c1 (configuration not stated) | 11 | -3 | 1 | 102 | 93 | 7
CSC(=NC#N)N1CCN(c2ccc([N+](=O)[O-])cc2)CC1 | -14 | 8 | 1.1 | 102 | 86 | 13
CCCc1cc(=O)[nH]c(Nc2ccc3c(c2)OCCO3)n1 | 2 | 20 | 0.68 | 90 | 98 | 3

Screens from PubChem BioAssay.
